Measured values: ChEMBL document CHEMBL1123270, “10-Acetyl-10-hydroxyxantho[2,3-f]tetralin 8-glycosides as angular chromophore analogues of anthracyclines: synthesis, redox properties, microsomal oxygen consumption, and antileukemic evaluation” (1986)
Converted amounts (≈) assume the structure as drawn.

Assays:
Rattus norvegicus = assay: […] percent activity of doxorubicin was determined as augmentation of normal oxygen uptake by fresh rat liver microsomes used as measure of redox activity; assay type: functional; design: concentration or dose not given beside the values
L1210 = assay: Antileukemic cytotoxicity was evaluated for the compound against L1210 leukemia; assay type: functional; conditions: Mus musculus, read-out: ID50 (the source's name)
Procedure, shortened: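 L1210 cells grown in McCoy's 5A with glutamine, HCO3-, antibiotics and 10% heat-inactivated horse serum, 37 °C, humidified 95:5 air/CO2. Seeded at 10^5 cells/mL; drug added at 10, 1, 0.1 or 0.01 μg/mL final. Cell concentration counted by Coulter Counter after 72 h; ID50 taken as concentration giving 50% growth inhibition.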

SMILES | Activity (Rattus norvegicus) [%] | IC50 (L1210) [µg/mL]
CC(=O)[C@@H]1Cc2c(c(O)cc3c(=O)c4ccccc4oc23)[C@@H](OC2C[C@@H](N)[C@@H](O)C(C)O2)C1 (some centres not stated) | 10 | 8 (≈ 17.6 µM)
CC(=O)[C@]1(O)Cc2c(c(O)cc3c(=O)c4ccccc4oc23)[C@@H](OC2C[C@@H](NC(=O)C(F)(F)F)[C@@H](OC(=O)c3ccc([N+](=O)[O-])cc3)C(C)O2)C1 (some centres not stated) | 10 | 8 (≈ 11.2 µM)
CC(=O)[C@]1(O)Cc2c(c(O)cc3c(=O)c4ccccc4oc23)[C@@H](OC2C[C@@H](NC(=O)C(F)(F)F)[C@@H](O)C(C)O2)C1 (some centres not stated) | 3 | > 10
CC(=O)[C@@H]1Cc2c(c(O)cc3c(=O)c4ccccc4oc23)[C@@H](OC2C[C@@H](NC(=O)C(F)(F)F)[C@@H](O)C(C)O2)C1 (some centres not stated) | 6 | 10 (≈ 18.2 µM)
CC(=O)OCC1OC(O[C@H]2C[C@H](C(C)=O)Cc3c2c(O)cc2c(=O)c4ccccc4oc32)[C@@H](NC(=O)C(F)(F)F)C(OC(C)=O)[C@H]1OC(C)=O (some centres not stated) | 4 | > 10
CC(=O)[C@@H]1Cc2c(c(O)cc3c(=O)c4ccccc4oc23)[C@@H](OC2C[C@@H](NC(=O)C(F)(F)F)[C@@H](OC(=O)c3ccc([N+](=O)[O-])cc3)C(C)O2)C1 (some centres not stated) | 6 | 10 (≈ 14.3 µM)
